# Data from ChEMBL document CHEMBL1139384, “First Cdc7 kinase inhibitors: pyrrolopyridinones as potent and orally active antitumor agents. 2. Lead discovery” (J Med Chem, 2009).
# Active and inactive are the calls of the source. The calls are words filed in the database; no cut-off is given here.
# Assays:
# [1] = target: Fibroblast growth factor receptor 1 (Homo sapiens, UniProt P11362); test: Inhibition of FGFR1
# Insulin receptor = Insulin receptor (Homo sapiens, UniProt P06213); test: Inhibition of IR
# Chain of Insulin receptor (P06213 28-758 limits assumed): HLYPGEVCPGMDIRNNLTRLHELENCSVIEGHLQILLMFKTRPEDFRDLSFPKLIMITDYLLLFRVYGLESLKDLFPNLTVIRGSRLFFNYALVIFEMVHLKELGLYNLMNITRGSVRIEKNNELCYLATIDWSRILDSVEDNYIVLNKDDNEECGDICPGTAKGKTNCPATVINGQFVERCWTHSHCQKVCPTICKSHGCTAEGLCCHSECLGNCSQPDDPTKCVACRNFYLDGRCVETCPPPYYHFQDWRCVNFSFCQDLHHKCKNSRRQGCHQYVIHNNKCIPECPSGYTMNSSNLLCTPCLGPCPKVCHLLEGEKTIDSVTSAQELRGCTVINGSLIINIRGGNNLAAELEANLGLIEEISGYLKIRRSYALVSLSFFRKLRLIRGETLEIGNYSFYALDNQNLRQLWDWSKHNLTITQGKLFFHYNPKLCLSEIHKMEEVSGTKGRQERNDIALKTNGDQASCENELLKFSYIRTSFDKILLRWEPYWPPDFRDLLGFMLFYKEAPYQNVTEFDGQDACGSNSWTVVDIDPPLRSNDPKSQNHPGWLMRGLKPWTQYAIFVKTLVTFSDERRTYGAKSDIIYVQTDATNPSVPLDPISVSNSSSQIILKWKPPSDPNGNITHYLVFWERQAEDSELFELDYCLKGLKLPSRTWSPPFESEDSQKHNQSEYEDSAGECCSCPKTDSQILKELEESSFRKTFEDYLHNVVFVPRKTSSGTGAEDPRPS
# Chain of Insulin receptor (P06213 763-1382 limits assumed): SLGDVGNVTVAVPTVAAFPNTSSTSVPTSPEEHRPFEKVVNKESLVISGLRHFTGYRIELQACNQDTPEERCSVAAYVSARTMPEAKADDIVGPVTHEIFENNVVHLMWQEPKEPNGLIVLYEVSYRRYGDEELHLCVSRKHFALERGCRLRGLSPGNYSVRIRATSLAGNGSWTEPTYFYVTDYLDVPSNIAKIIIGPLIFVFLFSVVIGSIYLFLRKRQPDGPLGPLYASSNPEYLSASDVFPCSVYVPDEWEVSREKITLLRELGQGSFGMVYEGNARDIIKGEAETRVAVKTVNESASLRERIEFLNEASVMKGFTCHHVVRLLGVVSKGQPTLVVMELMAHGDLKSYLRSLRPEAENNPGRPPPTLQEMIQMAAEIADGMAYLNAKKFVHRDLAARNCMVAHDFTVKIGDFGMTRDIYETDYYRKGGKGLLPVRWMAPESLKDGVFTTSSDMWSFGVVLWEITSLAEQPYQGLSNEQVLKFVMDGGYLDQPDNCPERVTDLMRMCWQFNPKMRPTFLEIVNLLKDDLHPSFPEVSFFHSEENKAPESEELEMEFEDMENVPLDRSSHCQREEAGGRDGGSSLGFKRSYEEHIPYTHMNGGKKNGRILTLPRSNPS
# [2] = target: Mast/stem cell growth factor receptor Kit (Homo sapiens, UniProt P10721); test: Inhibition of KIT
# [3] = target: Hepatocyte growth factor receptor (Homo sapiens, UniProt P08581); test: Inhibition of MET
# [4] = target: Serine/threonine-protein kinase 26 (Homo sapiens, UniProt Q9P289); test: Inhibition of MST4
# Chain of Serine/threonine-protein kinase 26 (Q9P289 whole entry): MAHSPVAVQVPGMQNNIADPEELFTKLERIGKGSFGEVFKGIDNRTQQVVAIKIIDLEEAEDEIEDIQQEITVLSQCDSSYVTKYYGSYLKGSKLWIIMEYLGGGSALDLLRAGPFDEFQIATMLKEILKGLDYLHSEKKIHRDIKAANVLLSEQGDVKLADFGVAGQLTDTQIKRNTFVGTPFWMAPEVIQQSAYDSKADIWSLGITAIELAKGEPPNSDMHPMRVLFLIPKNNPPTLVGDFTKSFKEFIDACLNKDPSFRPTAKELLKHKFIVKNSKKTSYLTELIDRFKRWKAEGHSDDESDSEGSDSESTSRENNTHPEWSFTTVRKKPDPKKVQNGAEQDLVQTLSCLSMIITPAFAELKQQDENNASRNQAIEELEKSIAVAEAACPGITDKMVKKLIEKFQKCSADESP
# [5] = target: Cyclin-dependent kinase 9 (Homo sapiens, UniProt P50750); test: Inhibition of CDK9
# Hepatocyte = test: Metabolic stability in rat hepatocytes assessed as intrinsic clearance at 1 uM; type: cell-based; conditions: Liver
# [6] = Metabolic stability in human hepatocytes expressing CYP3A4 assessed as drug remaining after 1 hr; type: ADME, cell-based, Hepatocyte; conditions: read-out: Stability
# [7] = AUC (0 to infinity) in nu/nu mouse at 10 mg/kg, iv administered as single dose; type: ADME, organism-based; parameters: dose 10 mg/kg, route intravenous, time infinity; conditions: plasma
# In short: (§1)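 Single iv or oral dose in 5% dextrose to overnight-fasted animals. Nu/Nu mice: males, 3 per route, saphenous bleeds to 24 h. Han-Wistar rats: males, 3 per route, jugular bleeds to 24 h. Beagle dogs: 2 per sex, iv and po crossover 2 weeks apart, jugular bleeds to 48 h. Plasma by LC/MS/MS; noncompartmental parameters, AUC by linear trapezoid with extrapolation.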
# [8] = Cmax in nu/nu mouse at 10 mg/kg, po administered as single dose; type: ADME, organism-based; parameters: dose 10 mg/kg, route oral; conditions: in vivo; in short: as §1
# Rattus norvegicus [9] = test: AUC (0 to infinity) in Wistar rat at 10 mg/kg, iv administered as single dose; type: ADME, organism-based, Plasma; parameters: time infinity, dose 10 mg/kg, route intravenous; conditions: in vivo; in short: as §1
# [10] = Cmax in Beagle dog at 5 mg/kg, iv administered as single dose; type: ADME, organism-based, Canis lupus familiaris; parameters: dose 5 mg/kg, route intravenous; conditions: in vivo; in short: as §1
# [11] = AUC (0 to infinity) in Beagle dog at 5 mg/kg, iv administered as single dose; type: ADME, organism-based, Canis lupus familiaris; parameters: time infinity, dose 5 mg/kg, route intravenous; conditions: plasma; in short: as §1
# [12] = Renal clearance in Beagle dog at 5 mg/kg, iv administered as single dose; type: ADME, organism-based, Canis lupus familiaris, Kidney; parameters: dose 5 mg/kg, route intravenous; conditions: in vivo, read-out: CL_renal (converted)
# In short: (§2)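 Overnight-fasted Beagle dogs, 2 per sex, in a crossover design: 5 mg/kg iv and 10 mg/kg po, two weeks apart, in 5% dextrose. Jugular blood was drawn up to 48 h, and urine was collected over 0–8, 8–24 and 24–48 h. Samples were assayed by LC/MS/MS and analysed noncompartmentally.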
# [13] = Volume of distribution at steady state in Beagle dog at 5 mg/kg, iv administered as single dose; type: ADME, organism-based, Canis lupus familiaris; parameters: dose 5 mg/kg, route intravenous; conditions: in vivo, read-out: Vdss; in short: as §2
# [14] = Half life in Beagle dog at 5 mg/kg, iv administered as single dose; type: ADME, organism-based, Canis lupus familiaris; parameters: dose 5 mg/kg, route intravenous; conditions: in vivo; in short: as §1
# [15] = Cmax in Beagle dog at 10 mg/kg, po administered as single dose; type: ADME, organism-based, Canis lupus familiaris; parameters: dose 10 mg/kg, route oral; conditions: in vivo; in short: as §1
# [16] = AUC (0 to infinity) in Beagle dog at 10 mg/kg, po administered as single dose; type: ADME, organism-based, Canis lupus familiaris; parameters: time infinity, dose 10 mg/kg, route oral; conditions: plasma; in short: as §1
# COLO 205 = test: Antiproliferative activity against human COLO205 cells after 72 hrs by luciferase based assay; type: functional, cell-based; conditions: COLO 205, 72 h
# [17] = Antiproliferative activity against human […] cells after 72 hrs by luciferase based assay; type: functional, cell-based
# In short: (§3)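 Cells seeded at 2500–5000/well in complete medium (RPMI1640, McCoy's or DMEM with 10% FCS, by line); compound added after 24 h, 72 h at 37 °C, 5% CO2.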
# OPM-2 = test: Antiproliferative activity against human OPM2 cells after 72 hrs by luciferase based assay; type: functional, cell-based; conditions: OPM-2, 72 h; in short: as §3
# HeLa [18] = test: Inhibition of DNA synthesis in human HeLa cells at 3 uM assessed as bromodeoxyuridine incorporation after 3 hrs; type: functional; parameters: scale not given: the % may be the effect or the level left
# In short: (§4)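 Logarithmically growing HeLa cells exposed to 3 µM for set times, labelled with 50 µM BrdU, fixed in 70% ethanol. DNA content by propidium iodide with RNase A, 30 min at 37 °C; BrdU by FITC anti-BrdU after 2N HCl denaturation; percent positive cells by FACS.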
# HeLa [19] = test: Inhibition of DNA synthesis in human HeLa cells at 3 uM assessed as bromodeoxyuridine incorporation after 24 hrs; type: functional; parameters: scale not given: the % may be the effect or the level left; in short: as §4
# [20] = target: Cell division cycle 7-related protein kinase (Homo sapiens, UniProt O00311); test: Inhibition of human Cdc7 in human A2780 cells assessed as inhibition of Ser53 phosphorylation of Mcm2 protein at 3 uM up to 24 hrs; type: cell-based
# Chain of Cell division cycle 7-related protein kinase (O00311 whole entry, looked up): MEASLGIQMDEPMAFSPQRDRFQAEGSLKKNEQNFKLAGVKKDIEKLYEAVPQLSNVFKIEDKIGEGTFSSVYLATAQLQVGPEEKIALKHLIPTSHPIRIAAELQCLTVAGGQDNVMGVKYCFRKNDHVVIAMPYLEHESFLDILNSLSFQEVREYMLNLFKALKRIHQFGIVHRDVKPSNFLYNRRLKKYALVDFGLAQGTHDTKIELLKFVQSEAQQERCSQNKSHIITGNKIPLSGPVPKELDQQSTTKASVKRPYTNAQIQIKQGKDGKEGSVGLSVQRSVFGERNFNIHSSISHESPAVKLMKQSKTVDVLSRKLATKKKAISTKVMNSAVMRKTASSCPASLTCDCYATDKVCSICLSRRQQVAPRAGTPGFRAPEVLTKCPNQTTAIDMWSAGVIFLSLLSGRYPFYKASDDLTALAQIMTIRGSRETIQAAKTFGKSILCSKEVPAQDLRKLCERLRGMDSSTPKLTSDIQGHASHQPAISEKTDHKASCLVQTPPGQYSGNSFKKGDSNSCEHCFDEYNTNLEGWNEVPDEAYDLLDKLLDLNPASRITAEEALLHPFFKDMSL
# In short: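 Time course in A2780 cells held at 3 µM for up to 24 h. Extracts were made in 50 mmol/L Tris-HCl pH 6.8, 1% SDS, 1 mmol/L DTT with 10 s sonication, loaded at 15 µg per lane, and immunoblotted with antiphosphopeptide antibodies to MCM2 Ser40 and Ser53. Cleaved caspase 3 was also probed.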
# A2780 [21] = test: Induction of apoptosis in human A2780 cells assessed as caspase 3 activation at 3 uM up to 24 hrs; type: functional, cell-based
# In short: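 A2780 cells held at 3 µM for up to 24 h; extracts in Tris-HCl pH 6.8 with 1% SDS and DTT, 15 µg protein per lane; cleaved caspase 3 detected by Western blot.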
# Cytochrome P450 1A2 = Cytochrome P450 1A2 (Homo sapiens, UniProt P05177); test: Inhibition of human CYP1A2; type: ADME
# Chain of Cytochrome P450 1A2 (P05177 whole entry): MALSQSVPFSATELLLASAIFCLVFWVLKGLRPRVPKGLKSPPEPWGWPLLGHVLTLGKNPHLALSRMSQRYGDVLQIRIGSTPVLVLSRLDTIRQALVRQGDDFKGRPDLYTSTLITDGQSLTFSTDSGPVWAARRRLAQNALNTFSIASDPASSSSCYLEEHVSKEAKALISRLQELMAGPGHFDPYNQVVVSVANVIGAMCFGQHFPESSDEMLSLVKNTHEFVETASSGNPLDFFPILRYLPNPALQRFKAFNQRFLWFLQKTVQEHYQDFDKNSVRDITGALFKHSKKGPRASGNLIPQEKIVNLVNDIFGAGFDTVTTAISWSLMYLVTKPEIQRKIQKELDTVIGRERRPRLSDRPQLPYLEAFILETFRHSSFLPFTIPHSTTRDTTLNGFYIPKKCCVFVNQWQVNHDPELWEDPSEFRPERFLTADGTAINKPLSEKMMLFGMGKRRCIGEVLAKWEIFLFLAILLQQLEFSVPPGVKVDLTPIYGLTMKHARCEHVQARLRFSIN
# Cytochrome P450 2C19 = Cytochrome P450 2C19 (Homo sapiens, UniProt P33261); test: Inhibition of human CYP2C19; type: ADME
# Cytochrome P450 2D6 = Cytochrome P450 2D6 (Homo sapiens, UniProt P10635); test: Inhibition of human CYP2D6; type: ADME
# A2780 [22] = test: Antitumor activity against human A2780 cells xenografted in CDI nu/nu mouse assessed as tumor growth inhibition at 60 mg/kg, po administered for 10 days; type: functional; conditions: A2780, 240 h, read-out: TGI
# Mus musculus = test: Inhibition of human Cdc7 in human A2780 cells xenografted in CDI nu/nu mouse assessed as inhibition of Ser53 phosphorylation of Mcm2 protein at 60 mg/kg, po first dose administered at 6 hrs and second dose 3 hrs after first dose by Western blot; type: functional, organism-based; parameters: dose 60 mg/kg
# In short: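 A2780 human ovarian carcinoma grown subcutaneously in CDI nu/nu mice. Two oral doses of 60 mg/kg were given within 6 h, the second 3 h after the first. Tumors were explanted and analysed by Western blot for MCM2 phosphorylated at Ser40 and Ser53, with total MCM2 and tubulin as loading controls. Vehicle-treated tumors served as controls.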
# [23] = target: Serine/threonine-protein kinase TAO3 (Homo sapiens, UniProt Q9H2K8); test: Inhibition of TAO3
# Chain of Serine/threonine-protein kinase TAO3 (Q9H2K8 whole entry): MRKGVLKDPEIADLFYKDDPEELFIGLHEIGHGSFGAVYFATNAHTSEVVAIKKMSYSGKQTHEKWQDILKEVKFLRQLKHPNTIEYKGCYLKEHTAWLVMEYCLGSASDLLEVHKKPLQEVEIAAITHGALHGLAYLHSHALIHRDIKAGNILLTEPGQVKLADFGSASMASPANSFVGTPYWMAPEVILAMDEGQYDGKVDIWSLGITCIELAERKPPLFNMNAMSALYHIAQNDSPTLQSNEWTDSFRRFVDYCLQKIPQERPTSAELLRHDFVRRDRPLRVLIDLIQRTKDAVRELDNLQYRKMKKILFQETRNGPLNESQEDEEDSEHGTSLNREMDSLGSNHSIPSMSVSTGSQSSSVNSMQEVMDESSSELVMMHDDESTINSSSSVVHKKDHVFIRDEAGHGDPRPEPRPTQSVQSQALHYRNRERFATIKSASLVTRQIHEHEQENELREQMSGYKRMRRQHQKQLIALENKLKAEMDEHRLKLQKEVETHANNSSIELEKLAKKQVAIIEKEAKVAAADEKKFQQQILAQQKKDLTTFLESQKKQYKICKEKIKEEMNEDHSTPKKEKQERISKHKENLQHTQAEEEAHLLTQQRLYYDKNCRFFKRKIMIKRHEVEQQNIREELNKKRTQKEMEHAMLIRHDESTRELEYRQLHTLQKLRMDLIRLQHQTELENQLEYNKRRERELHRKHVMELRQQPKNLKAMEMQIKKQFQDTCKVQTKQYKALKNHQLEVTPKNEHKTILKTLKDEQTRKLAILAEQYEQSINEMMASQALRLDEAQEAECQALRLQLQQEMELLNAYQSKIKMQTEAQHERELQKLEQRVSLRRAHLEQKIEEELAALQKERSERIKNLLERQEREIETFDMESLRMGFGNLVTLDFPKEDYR
# [24] = target: Cyclin-dependent kinase 2 (Homo sapiens, UniProt P24941); test: Inhibition of Cdk2A
# [25] = target: Protein kinase C beta type (Homo sapiens, UniProt P05771); test: Inhibition of PKCbeta
# Chain of Protein kinase C beta type (P05771 whole entry): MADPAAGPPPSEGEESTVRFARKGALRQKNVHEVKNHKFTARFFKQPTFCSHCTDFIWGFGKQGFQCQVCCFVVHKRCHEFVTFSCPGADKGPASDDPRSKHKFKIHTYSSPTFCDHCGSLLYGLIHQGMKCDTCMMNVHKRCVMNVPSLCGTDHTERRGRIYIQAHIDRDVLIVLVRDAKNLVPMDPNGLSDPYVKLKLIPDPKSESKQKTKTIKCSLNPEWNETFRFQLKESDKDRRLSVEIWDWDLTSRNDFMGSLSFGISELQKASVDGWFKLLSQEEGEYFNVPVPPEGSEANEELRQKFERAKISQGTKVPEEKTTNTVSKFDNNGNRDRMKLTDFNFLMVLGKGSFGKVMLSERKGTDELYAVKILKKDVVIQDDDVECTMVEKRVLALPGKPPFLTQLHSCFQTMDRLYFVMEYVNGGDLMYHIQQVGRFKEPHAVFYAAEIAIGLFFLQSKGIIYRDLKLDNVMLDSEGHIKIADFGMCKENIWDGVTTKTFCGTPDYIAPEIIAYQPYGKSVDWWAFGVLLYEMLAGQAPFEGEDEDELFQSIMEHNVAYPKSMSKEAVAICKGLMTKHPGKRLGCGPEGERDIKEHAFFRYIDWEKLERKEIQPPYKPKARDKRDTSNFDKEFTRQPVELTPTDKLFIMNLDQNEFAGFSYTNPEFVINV
# [26] = target: Cyclin-dependent kinase 5/CDK5 activator 1 (Homo sapiens, UniProt Q00535); test: Inhibition of CDK5/p25; type: protein-complex assay
# Chain of Cyclin-dependent kinase 5/CDK5 activator 1 (Q00535 whole entry): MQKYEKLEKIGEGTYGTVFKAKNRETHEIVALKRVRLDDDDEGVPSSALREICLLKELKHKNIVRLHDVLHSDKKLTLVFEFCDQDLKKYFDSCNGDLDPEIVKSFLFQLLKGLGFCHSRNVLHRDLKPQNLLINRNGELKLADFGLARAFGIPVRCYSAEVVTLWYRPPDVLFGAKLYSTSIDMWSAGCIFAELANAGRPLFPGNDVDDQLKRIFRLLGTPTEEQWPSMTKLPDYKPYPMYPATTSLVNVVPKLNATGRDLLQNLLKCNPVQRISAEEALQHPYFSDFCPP
# Chain of Cyclin-dependent kinase 5/CDK5 activator 1 (Q15078 whole entry, further chain): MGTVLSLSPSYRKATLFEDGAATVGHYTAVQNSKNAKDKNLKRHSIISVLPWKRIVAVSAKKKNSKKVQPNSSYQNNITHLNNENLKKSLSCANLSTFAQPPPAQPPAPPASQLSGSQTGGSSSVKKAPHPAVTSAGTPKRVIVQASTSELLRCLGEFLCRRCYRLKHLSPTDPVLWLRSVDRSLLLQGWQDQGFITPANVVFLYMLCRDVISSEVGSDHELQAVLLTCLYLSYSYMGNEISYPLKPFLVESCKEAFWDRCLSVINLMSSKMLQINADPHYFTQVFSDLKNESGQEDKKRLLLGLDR
# [27] = Tmax in Wistar rat at 20 mg/kg, po administered as single dose; conditions: in vivo
# Rattus norvegicus [28] = test: Oral bioavailability in Wistar rat at 20 mg/kg, po administered as single dose; conditions: in vivo
smiles,measurement,setting,value
Nc1nccc(-c2cc3c([nH]2)[C@@H](CCF)CNC3=O)n1,IC50,[1],> 4 µM
same,IC50,Insulin receptor,> 4 µM
same,IC50,[2],> 4 µM
same,IC50,[3],> 4 µM
same,IC50,[4],> 4 µM
same,IC50,[5],0.028 µM
same,CL (mL.min-1.kg-1),Hepatocyte,5
same,remaining at 1 h,[6],95%
same,AUC(0-inf),[7],9.5 µM·h
same,Cmax,[8],2.6 µM
same,AUC,Rattus norvegicus [9],19.9 µM·h
same,Cmax,[10],8.9 µM
same,AUC(0-inf),[11],6.3 µM·h
same,CL renal,[12],6.67 mL/min/kg
same,Vd,[13],2.1 L/kg
same,half-life,[14],36 min
same,Cmax,[15],5.5 µM
same,AUC(0-inf),[16],6.4 µM·h
same,IC50,COLO 205,0.5 µM
same,IC50,[17],0.4 µM
same,IC50,OPM-2,3.7 µM
same,Activity,HeLa [18],28%
same,Activity,HeLa [19],3%
same,Activity,[20],Active
same,Activity,A2780 [21],Active
same,Activity,Cytochrome P450 1A2,Not Active
same,Activity,Cytochrome P450 2C19,Not Active
same,Activity,Cytochrome P450 2D6,Not Active
same,inhibition in vivo at 60 mg/kg,A2780 [22],68%
same,Activity,Mus musculus,Active
same,IC50,[23],0.126 µM
same,IC50,[24],0.138 µM
same,IC50,[25],1.15 µM
same,IC50,[26],1.62 µM
same,Tmax,[27],18 min
same,F,Rattus norvegicus [28],33%
